Data on 91 compounds can be found in PubChem BioAssay AID1217 (Sanford-Burnham Center for Chemical Genomics, 2008).

Molecules are shown by their SMILES. In all, about 190,000 compounds went through this assay and about 1,300 (0.68%) were called active. What follows is part of a selection rich in actives, with near analogues and random picks from the rest. Values without a mark were called inactive.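 How the source made its calls: active means primary screen inhibition at 20 µM above a set limit (cut at about 50% in these data); inactive means the rest.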

The test concerns diaphorase (Clostridium kluyveri). The test can be described thus: diaphorase inhibitors and chemical oxidizers, primary screen, counter-screen for diaphorase-coupled primary assays, biochemical, uHTS, resorufin fluorescence (AID 1217).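 Further: plate controls were DMSO with full reaction for no effect and wells lacking NADH for full effect.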 The note with it: diaphorase resazurin-to-resorufin fluorescence, NADH, 16 min; at 20 µM; hits give high values; bacterial (C. kluyveri) enzyme, not human. In short, it runs like this:
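material = Clostridium kluyveri diaphorase enzyme | amount = 0.14 U/mL diaphorase, enzyme working solution | schedule = incubation 16 min, room temperature | detection = fluorescence of resorufin formed from resazurin, Ex 544/Em 590 nm | benchmarks = positive control minus NADH, DMSO neutral control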
For the compound `c1ccc(CSc2nnc(-c3ccco3)c(-c3ccco3)n2)cc1`, the inhibition is 52.9% (active).

Take `CC(=O)n1cc([C@H]2C=C(C(=O)N3CCOCC3)O[C@@H](OCc3ccc(CO)cc3)C2)c2ccccc21`: the inhibition is -0.6%.

Take `CCCn1c(SCC(=O)N2CCc3ccccc32)nnc1-c1ccncc1`: the inhibition is 6.2%.

Consider `CN1CCN(C(=O)C2=C[C@H](c3ccc4c(c3)OCO4)C[C@H](OCc3ccc(CO)cc3)O2)CC1`, for which the inhibition is 5.9%.

Turning to `CCc1cc(C(N)=O)c(NC(=O)c2ccc(OC)cc2)s1`, the inhibition was 21.1%.

With `COC(=O)/C=C\C(=O)Nc1cccc([N+](=O)[O-])c1`, the inhibition was -5.8%.

As for `c1cnn(-c2cc(N3CCOCC3)ncn2)c1`, the inhibition is 15.6%.

In the case of `CC(=O)n1cc([C@@H]2C=C(C(=O)N3CCN(Cc4ccc5c(c4)OCO5)CC3)O[C@H](OCc3ccc(CO)cc3)C2)c2ccccc21`, the inhibition was 53.6% (active).

For the compound `COc1ccc(CCn2c(=N)c(C(=O)NCc3ccco3)cc3c(=O)n4cccc(C)c4nc32)cc1`, the inhibition is 8.1%.

As to `Cc1cc(C(=O)N/N=C/c2ccc(N3CCOCC3)cc2)c(C)o1`, the inhibition is -7.7%.

Regarding `COc1ccc(OC)c(Nc2nc(-c3ccc(O)c(O)c3)cs2)c1`, the inhibition is 57.4% (active).

As to `COCCCNC(=O)Cn1c(=O)n(Cc2ccccc2Cl)c(=O)c2cc(OC)c(OC)cc21`, the inhibition was 9.4%.

For the compound `CCCCN(C)C(=O)c1ccc2c(c1)N(CC)C(=O)c1ccccc1S2(=O)=O`, the inhibition was 4.6%.

For the compound `Fc1ccccc1N=C1Nc2cccc3cccc1c23`, the inhibition was 12.1%.

`Cc1ccc(-c2n[nH]c(=S)n2/N=C/c2cc3c(cc2[N+](=O)[O-])OCO3)cc1`: the inhibition is 69.3% (active).

For `O=C(CCc1ccccc1)NNC(=O)c1ccc(Br)cc1`, the inhibition was -5.7%.

With `CCN(CC)c1ccc(/C=N/Nc2nc(C)cc(C)n2)c(O)c1`, the inhibition was 42.2%.

For `Cc1[nH]n(-c2ccccc2)c(=O)c1/C=N/NC(=O)c1ccoc1C`, the inhibition was 50.1% (active).

For the compound `CN(C)CCN=c1cc(-c2ccccc2)oc2ccc(Cl)cc12`, the inhibition was -1.4%.

With `CC(C)(C)N(CC#CCC(O)(c1ccccc1)C1CCCC1)CCO` (stereo unspecified), the inhibition was 57.2% (active).

Consider `CCn1cc(C(=O)N2CCN(Cc3ccc4c(c3)OCO4)CC2)c2cc(OC)c(OC)cc2c1=O`, for which the inhibition is 10.4%.

On to `CN(C)c1nc(-c2cccnc2)nc(-c2ccc(Cl)cc2)c1C#N`, for which the inhibition is -10.7%.

Regarding `Cc1cccc(C)c1NC(=O)CSc1nnc(-c2ccccc2)n1Cc1ccc2c(c1)OCO2`, the inhibition was -6.5%.

With `Cc1noc(/C=C/c2ccco2)c1S(=O)(=O)N1CCC(C(=O)Nc2ccc(Cl)cn2)CC1`, the inhibition is 14.1%.

In the case of `Cc1cccc(Oc2c([N+](=O)[O-])c(=O)n(C)c3ccccc23)c1`, the inhibition is 94.1% (active).

In the case of `Cc1ccc(S(=O)(=O)N/N=C\c2cc3c(cc2[N+](=O)[O-])OCO3)cc1`, the inhibition was 37.8%.

Consider `CCc1cccc(NC(=O)CCNS(=O)(=O)c2cccc3nonc23)c1`, for which the inhibition was 6.4%.

Turning to `Cc1ccnc(Nc2nc3ccccc3s2)n1`, the inhibition is -16.3%.

Turning to `COCCN(C(=O)CCC(=O)Nc1nccs1)C(C(=O)NC(C)(C)C)c1ccc(Cl)cc1` (stereo unspecified), the inhibition was 10.1%.

`O=C(Oc1ccccc1)c1ccc2nccnc2c1`: the inhibition was 6.5%.

`COc1cccc(/C=N/Nc2ncc(C(F)(F)F)cc2Cl)c1O`: the inhibition was 0%.

Consider `CC1=CC(C)(C)N(C(=O)CSc2nnc(-c3ccccc3)o2)c2ccc(C)cc21`, for which the inhibition was 6.9%.

With `O=C(CCn1ccc([N+](=O)[O-])n1)Nc1nccs1`, the inhibition was 9.2%.

Take `C/C(=N\NC(=O)OC(C)(C)C)c1ccc[nH]1`: the inhibition was 1.8%.

Regarding `Cc1csc(NC(=O)NC2(C(F)(F)F)Oc3ccccc3O2)n1`, the inhibition was 38.6%.

As for `Cc1ccc2[nH]c(=O)c(CC=C(Cl)Cl)c(C)c2c1`, the inhibition is 7.7%.

Consider `COc1ccc(C=Nc2cccc3ncccc23)cc1`, for which the inhibition is 39.7%.

Consider `O=C(C(Cl)Cl)N1CCN(c2ccccn2)CC1`, for which the inhibition is 3%.

In the case of `O=C(COC(=O)/C=C/c1ccc(S(=O)(=O)N2CCCCCC2)cc1)NCc1ccccc1Cl`, the inhibition is 7.9%.

Turning to `COCCNC(=O)Nc1ccc2nc(-c3ccco3)c(-c3ccco3)nc2c1`, the inhibition was 70.2% (active).

As for `CCn1cc(C(=O)NCC2COc3ccccc3O2)c2cc(OC)c(OC)cc2c1=O` (stereo unspecified), the inhibition was 7.1%.

With `CN1CCN(/N=C/c2ccc(-c3ccc([N+](=O)[O-])cc3)o2)CC1`, the inhibition was -3.7%.

Turning to `COc1cccc(CNn2cn[nH]c2=S)c1OCc1ccccc1`, the inhibition is 79.8% (active).

Turning to `CC(C)c1ccc(Nc2nnc(SCC(=O)c3nnc(-c4ccccc4)o3)s2)cc1`, the inhibition is 18.8%.

Consider `Cc1cccc(NC(=O)Nc2ccc3c(c2)OCO3)n1`, for which the inhibition is 18.3%.

Turning to `CCOC(=O)C1(CC2CCCCO2)CCN(Cc2nc(-c3cccs3)oc2C)CC1` (stereo unspecified), the inhibition was 56.2% (active).

In the case of `CCc1ccc(NC(=O)Cn2nc(C)c([N+](=O)[O-])c2C)cc1`, the inhibition was 12.1%.

For the compound `Cc1nc(-c2ccccc2)cn2c1nc1ccccc12`, the inhibition was 16%.

As to `CN(c1ccc(C(=O)NCc2ccccn2)cc1)S(C)(=O)=O`, the inhibition was 5.3%.

On to `Cc1csc(SCC(=O)Nc2sccc2C#N)n1`, for which the inhibition was -2.4%.

In the case of `Brc1ccc(CSc2ccc(-c3ccco3)nn2)cc1`, the inhibition is 6.5%.

Take `O=C(O)/C=C/c1cn(Cc2ccccc2)nc1-c1cccs1`: the inhibition was 9.8%.

With `COc1ccc(CN2CCC(c3nc4ccc(Cl)cc4[nH]3)CC2)cc1`, the inhibition was 2.5%.

As to `O=c1c(-c2ccccc2)coc2cc(O)ccc12`, the inhibition was -8.4%.

`S=c1[nH]nc(-c2cccs2)n1/N=C/c1cccs1`: the inhibition is 51.3% (active).

As for `CCc1ccc(N(CC(=O)Nc2sc3c(c2C(=O)OC)CCCC3)S(C)(=O)=O)cc1`, the inhibition was 28.6%.

Take `O=C(CCN1C(=O)c2ccccc2C1=O)NCCCn1ccnc1`: the inhibition was -0.3%.

Turning to `CCc1ccc(NC2Nc3cc(C)nn3S2)cc1` (stereo unspecified), the inhibition was 8.9%.

With `Cc1nn2c3ccccc3nc2n(C)c1=O`, the inhibition was 15.5%.

With `CCN(CC)c1ccc2oc(=O)c(C)nc2c1`, the inhibition was 62.3% (active).

Consider `O=C(COc1ccc(Cl)cc1)NCc1nnc(SCC(=O)NCC2CCCO2)o1` (stereo unspecified), for which the inhibition was 3.2%.

With `Cn1ncc2c(NNC(=O)Cc3cccc4ccccc34)ncnc21`, the inhibition is 8.6%.

Take `N#CC1(NC(=O)COc2ccc3oc4ccccc4c3c2)CCCCC1`: the inhibition is -0.7%.

In the case of `CC(=O)C1=C(O)C(=O)N(c2cccnc2)C1c1ccc([N+](=O)[O-])cc1` (stereo unspecified), the inhibition is 9.5%.

With `Cc1cc(C)c(C#N)c(SCc2[nH]nc3c2C(c2ccccc2)C(C#N)=C(N)O3)n1` (stereo unspecified), the inhibition was 53% (active).

Consider `COc1ccc(/C=C/CN2CCN(Cc3ccc(C)cc3)C(CCO)C2)cc1` (stereo unspecified), for which the inhibition is 7.2%.

As for `CC(/C=N/NC(=O)c1cc(-c2ccc3ccccc3c2)n[nH]1)=C\c1ccco1`, the inhibition was 5.2%.

As for `CCOC(=O)N1CCN(C(=O)Cc2ccc(-n3c(=S)[nH]c4ccccc4c3=O)cc2)CC1`, the inhibition is 51.3% (active).

Consider `COc1cc2sc(C)nc2cc1C`, for which the inhibition is 6%.

Turning to `FC(F)(F)c1cccc(N/N=C/c2ccccc2)c1`, the inhibition is 23.2%.

For `Brc1cc(/C=N/n2cnnc2)oc1Br`, the inhibition is -5.6%.

Take `CN1CCN(CC(=O)Nc2cccc([N+](=O)[O-])c2)CC1`: the inhibition was 12%.

On to `CC(=O)NC1C(OCc2ccccc2)OC(COC(C)=O)C(OC(C)=O)C1OC(C)=O` (stereo unspecified), for which the inhibition was 9%.

`CC1CCC2(CC1)NC(=O)N(Cc1nnc(-c3cccs3)o1)C2=O` (stereo unspecified): the inhibition is 8.2%.

As for `Cc1nc2sc(C(=O)c3ccccc3)c(N)c2c2c1CCCC2`, the inhibition is 28.7%.

As to `CCCCNC(=O)c1ccc(-n2c(=S)[nH]c3ccccc3c2=O)cc1`, the inhibition is 6.2%.

Regarding `CC(=O)Nc1ccc(OCC(=O)NCc2ccc(C)cc2)cc1`, the inhibition was 11.1%.

With `Cc1coc2c(O)cc3c(c12)OC1(N2CCCCC2)C(=O)NCCCC31` (stereo unspecified), the inhibition is 56.1% (active).

With `S=C(Cc1ccc(Cl)cc1)N1CCOCC1`, the inhibition is -0.3%.

Consider `Cc1cccc(NC(=S)NCCc2ccc(F)cc2)c1C`, for which the inhibition is 1.1%.

Regarding `CC(C)C(C)(C#N)NC(=O)CSc1nncn1-c1ccccc1` (stereo unspecified), the inhibition was 12.5%.

With `CC(=O)Nc1cccc(-c2nc3ccccc3s2)c1C`, the inhibition was 6.8%.

For the compound `COc1ccc(-c2[nH]ncc2/C=N/NC(=O)c2cc(Br)ccc2O)c(OC)c1`, the inhibition was 8.8%.

In the case of `O=C(NCc1ccccn1)c1ccc2nc(-c3ccco3)c(-c3ccco3)nc2c1`, the inhibition is 51% (active).

Take `Cn1c(=O)c([N+](=O)[O-])c(Oc2ccccc2)c2ccccc21`: the inhibition is 82.2% (active).

On to `C/C(=N\N1CCN(Cc2ccc(C)cc2)CC1)c1ccco1`, for which the inhibition was 3.3%.

On to `Cc1nn(C)cc1C(=O)Nc1ccccc1Br`, for which the inhibition was 13.9%.

On to `COc1ccccc1C1=Nc2cccc3cccc(c23)N1`, for which the inhibition is 63.5% (active).

On to `CC(C)(C)c1csc(NC2=NS(=O)(=O)c3ccccc32)n1`, for which the inhibition is 15.4%.

Regarding `CN1C(=O)C(CC(=O)Nc2ccccc2)S/C1=N/c1nccs1` (stereo unspecified), the inhibition is -11.3%.

Take `O=C(CCN1CCN(c2ccccc2)CC1)NNC(=S)Nc1ccccc1`: the inhibition is 20.6%.
